For orientation: Km means the substrate concentration at which the rate is half of its maximum. What is called kcat is the number of substrate molecules converted per active site and unit of time at saturation.

The test system of one assay is Bradyrhizobium japonicum. As to the kind of experiment: Ratio of Kcat to Km for Bradyrhizobium japonicum beta-Lactamase BJP-1.
The subject of assay [1] is Pectobacterium atrosepticum. Put plainly: Activity of Erwinia carotovora subsp. atroseptica DSM 30184 beta-lactamase CAR-1. In short, it runs like this: (§1)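 Recombinant CAR-1, expressed in E. coli BL21(DE3)/pET9-CAR-1 and purified by DEAE-Sepharose then Mono Q chromatography in Zn-containing buffers. Enzyme was diluted in HZN buffer (50 mM HEPES-NaOH pH 7.5, 50 µM ZnSO4) with 20 µg/ml BSA and used at 1.9–3,800 nM.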

Assay [2] concerns Pectobacterium atrosepticum. As to the kind of experiment: Ratio of Kcat to Km for Erwinia carotovora subsp. atroseptica DSM 30184 beta-Lactamase CAR-1. The gist of the method: as §1

For `CO[C@@]1(NC(=O)Cc2cccs2)C(=O)N2C(C(=O)O)=C(COC(N)=O)CS[C@@H]21`, the kcat/Km with Bradyrhizobium japonicum is 7.1 ×10⁴ /M/s. For the same molecule, in assay [1], the Km is more than 1570 µM and the kcat was more than 7 s⁻¹. In addition, in assay [2], the kcat/Km was 4.7 ×10³ /M/s.
Turning to `CO/N=C(\C(=O)N[C@@H]1C(=O)N2C(C(=O)O)=C(CSc3nc(=O)c(O)nn3C)CS[C@H]12)c1csc(N)n1`, in the assay on Bradyrhizobium japonicum, the kcat/Km came to 9.6 ×10⁴ /M/s. In assay [1], the Km is 130 µM and the kcat was 13 s⁻¹. The kcat/Km in assay [2] is 9.9 ×10⁴ /M/s.
As for `CC1(C)S[C@@H]2[C@H](NC(=O)[C@H](N)c3ccccc3)C(=O)N2[C@H]1C(=O)O`, the kcat/Km with Bradyrhizobium japonicum is 1.9 ×10⁴ /M/s. In assay [1], the Km was 1600 µM and the kcat was 5 s⁻¹. Besides, the kcat/Km in assay [2] was determined as 3.2 ×10³ /M/s.
`CO/N=C(\C(=O)N[C@@H]1C(=O)N2C(C(=O)O)=C(COC(C)=O)CS[C@H]12)c1csc(N)n1`: the kcat/Km in the assay on Bradyrhizobium japonicum amounted to 1.4 ×10⁵ /M/s; in assay [2], 1.5 ×10⁶ /M/s. Moreover, the Km in assay [1] was found to be 160 µM. Also, the catalytic constant (kcat) in assay [1] was 250 s⁻¹.
In the case of `CO/N=C(\C(=O)N[C@@H]1C(=O)N2C(C(=O)[O-])=C(C[N+]3(C)CCCC3)CS[C@H]12)c1csc(N)n1`, the kcat/Km in the assay on Bradyrhizobium japonicum is 2 ×10² /M/s.
Consider `CCN1CCN(C(=O)N[C@@H](C(=O)N[C@@H]2C(=O)N3[C@@H]2SC(C)(C)[C@@H]3C(=O)O)c2ccccc2)C(=O)C1=O`, for which the kcat/Km with Bradyrhizobium japonicum was 6.7 ×10⁴ /M/s. In addition, in assay [1], the Michaelis-Menten constant (Km) was found to be 340 µM and the turnover number (kcat) was determined as 9 s⁻¹. For the same molecule, the kcat/Km in assay [2] was found to be 2.6 ×10⁴ /M/s.
Take `CO/N=C(\C(=O)N[C@@H]1C(=O)N2C(C(=O)O)=C(COC(N)=O)CS[C@H]12)c1ccco1`: the kcat/Km in the assay on Bradyrhizobium japonicum was 5 ×10⁵ /M/s; in assay [2], 3.6 ×10⁶ /M/s. Also, in assay [1], the Km came to 110 µM. For the same molecule, in assay [1], the turnover number (kcat) worked out at 400 s⁻¹.
Consider `CC(C)(O/N=C(\C(=O)N[C@@H]1C(=O)N2C(C(=O)[O-])=C(C[n+]3ccccc3)CS[C@H]12)c1csc(N)n1)C(=O)O`, for which, in assay [1], the Michaelis-Menten constant (Km) was more than 561 µM and the catalytic constant (kcat) was more than 160 s⁻¹. Further, the kcat/Km in assay [2] was determined as 2.9 ×10⁵ /M/s.
On to `CC1(C)S[C@@H]2[C@H](NC(=O)Cc3ccccc3)C(=O)N2[C@H]1C(=O)O`, for which the kcat/Km in the assay on Bradyrhizobium japonicum was 1.3 ×10⁵ /M/s. Further, in assay [1], the Km stood at 200 µM and the kcat was determined as 2 s⁻¹. The kcat/Km in assay [2] was 9.2 ×10³ /M/s.
With `C[C@@H](O)[C@H]1C(=O)N2C(C(=O)O)=C(SCCNC=N)C[C@H]12`, the kcat/Km with Bradyrhizobium japonicum was 6 ×10⁴ /M/s.
Regarding `CC1(C)S[C@@H]2[C@H](NC(=O)[C@H](C(=O)O)c3ccsc3)C(=O)N2[C@H]1C(=O)O`, in assay [1], the Km is 640 µM and the turnover number (kcat) came out at 9 s⁻¹. Besides, the kcat/Km in assay [2] amounted to 1.3 ×10⁴ /M/s.
`C[C@@H](O)[C@H]1C(=O)N2C(C(=O)O)=C([C@H]3CCCO3)S[C@H]12`: the kcat/Km came out at 6.8 ×10³ /M/s with Bradyrhizobium japonicum and 4.4 ×10⁴ /M/s in assay [2]. Also, the Michaelis constant (Km) in assay [1] turned out to be 120 µM. Further, the turnover number (kcat) in assay [1] was determined as 5 s⁻¹.
For `CC(=O)OCC1=C(C(=O)O)N2C(=O)[C@@H](NC(=O)Cc3cccs3)[C@H]2SC1`, in assay [1], the Km was determined as 200 µM and the kcat was 240 s⁻¹. Besides, the kcat/Km in assay [2] was 1.2 ×10⁶ /M/s.

The values are drawn from ChEMBL document CHEMBL1275443, “Functional diversity among metallo-beta-lactamases: characterization of the CAR-1 enzyme of Erwinia carotovora” (2008).
